Blank lines part the entries; values can stand above or below the compound they belong to.
Experiments:
[1] = target: T1, Type-1 angiotensin II receptor B (Rattus norvegicus, UniProt P29089); assay: Compound was evaluated for binding affinity against AT1 receptor in rat liver
T1 sequence (P29089 whole entry): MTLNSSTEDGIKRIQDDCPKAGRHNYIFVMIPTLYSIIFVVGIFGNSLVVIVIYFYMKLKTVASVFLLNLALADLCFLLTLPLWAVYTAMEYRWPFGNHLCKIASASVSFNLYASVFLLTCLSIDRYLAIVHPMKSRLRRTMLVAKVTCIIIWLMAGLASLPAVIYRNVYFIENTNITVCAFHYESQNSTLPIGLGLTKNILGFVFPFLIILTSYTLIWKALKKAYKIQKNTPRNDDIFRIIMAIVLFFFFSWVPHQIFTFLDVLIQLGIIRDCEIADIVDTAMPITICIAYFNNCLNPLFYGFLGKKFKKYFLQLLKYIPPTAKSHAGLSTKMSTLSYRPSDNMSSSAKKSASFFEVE
Procedure, shortened: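 Displacement of [125I]saralasin from AT1 receptors in rat liver membranes; compounds tested at multiple concentrations as required; Ki derived from the binding curves.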

[2] = target: T2, Type-1 angiotensin II receptor (Oryctolagus cuniculus, UniProt P34976); assay: Compound was evaluated for in vitro potency against AT1 receptor in isolated rabbit aorta; value ranges from 7.91-7.97; conditions: read-out: pA2 (converted)
T2 sequence (P34976 whole entry): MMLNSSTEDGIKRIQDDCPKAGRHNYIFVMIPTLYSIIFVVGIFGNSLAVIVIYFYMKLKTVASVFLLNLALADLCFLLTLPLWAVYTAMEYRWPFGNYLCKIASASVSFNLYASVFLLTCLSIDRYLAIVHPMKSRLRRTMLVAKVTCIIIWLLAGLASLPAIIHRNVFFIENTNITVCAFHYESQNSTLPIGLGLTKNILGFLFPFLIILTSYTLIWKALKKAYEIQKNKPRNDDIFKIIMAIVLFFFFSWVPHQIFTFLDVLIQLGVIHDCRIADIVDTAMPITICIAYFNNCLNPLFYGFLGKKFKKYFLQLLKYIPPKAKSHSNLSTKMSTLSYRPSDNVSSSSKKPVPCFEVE
Procedure, shortened: (§1)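 Isolated rabbit aortic ring preparation contracted with angiotensin II; concentration–response curves to AII run in the presence of antagonist; parallel rightward shifts analysed by Schild analysis to give pA2 and slope.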

[3] = target: T2, Type-1 angiotensin II receptor; assay: Compound was evaluated for in vitro potency against angiotensin II receptor, type 1 in isolated rabbit aorta; value ranges from 8.70-8.83; conditions: read-out: pA2 (converted); procedure, shortened: as §1
[4] = target: T2, Type-1 angiotensin II receptor; assay: Compound was evaluated for in vitro potency against Angiotensin II receptor, type 1 in isolated rabbit aorta; value ranges from 7.13-7.17; conditions: read-out: pA2 (converted); procedure, shortened: as §1
[5] = target: T2, Type-1 angiotensin II receptor; assay: Compound was evaluated for in vitro potency against angiotensin II receptor, type 1 in isolated rabbit aorta; type: tissue-based; conditions: read-out: pA2 (converted); procedure, shortened: as §1
[6] = target: T1, Type-1 angiotensin II receptor B; assay: Compound was evaluated for binding affinity against angiotensin II receptor, type 1 in rat liver
[7] = target: T2, Type-1 angiotensin II receptor; assay: Compound was evaluated for in vitro potency against angiotensin II receptor, type 1 in isolated rabbit aorta; value ranges from 8.08-8.22; conditions: read-out: pA2 (converted); procedure, shortened: as §1
[8] = target: T2, Type-1 angiotensin II receptor; assay: Compound was evaluated for in vitro potency against Angiotensin II receptor, type 1 in isolated rabbit aorta; value ranges from 5.53-5.69; conditions: read-out: pA2 (converted); procedure, shortened: as §1

Compound: CCCCc1ncc(C(=O)O)c(NCc2ccc(-c3ccccc3-c3nn[nH]n3)cc2)n1
Ki [1]: 198 nM
Kb [2]: 12.3 nM

Compound: CCN(Cc1ccc(-c2ccccc2-c2nn[nH]n2)cc1)c1ncccc1C(=O)O
Kb [3]: 2 nM

Compound: CCCCN(Cc1ccc(-c2ccccc2-c2nn[nH]n2)cc1)c1ncccc1C(=O)O
Kb [5]: 0.316 nM

Compound: CCCN(Cc1ccc(-c2ccccc2-c2nnn[nH]2)cc1)c1ncccc1C(=O)O
Ki [6]: 0.76 nM

Compound: CCCCN(Cc1ccc(-c2ccccc2-c2nnn[nH]2)cc1)c1nc(C)ccc1C(=O)O
Ki [6]: 122 nM
Kb [7]: 8.32 nM

Compound: CCCCN(Cc1ccc(-c2ccccc2-c2nnn[nH]2)cc1)c1ncncc1C(=O)O
Ki [6]: 3.13 nM
Kb [5]: 0.117 nM

Compound: O=C(O)c1cncnc1NCc1ccc(-c2ccccc2-c2nn[nH]n2)cc1
Kb [8]: 2950 nM

Now from value to compound:

Kb [4]: 74.1 nM
Compound: CCCCc1ncc(C(=O)O)c(N(C)Cc2ccc(-c3ccccc3-c3nn[nH]n3)cc2)n1

Ki [6]: 2.78 nM
Compound: CCCN(Cc1ccc(-c2ccccc2-c2nn[nH]n2)cc1)c1nc(C)ncc1C(=O)O

Ki [6]: 15.3 nM
Compound: CCCCN(Cc1ccc(-c2ccccc2-c2nn[nH]n2)cc1)c1nc(C)ncc1C(=O)O

Source: ChEMBL document CHEMBL1125309, “Discovery of a novel class of orally active, non-peptide angiotensin II antagonists” (J Med Chem, 1992)
